# Source: ChEMBL document CHEMBL1136006, “New PET imaging agent for the serotonin transporter: [(18)F]ACF (2-[(2-amino-4-chloro-5-fluorophenyl)thio]-N,N-dimethyl-benzenmethanamine)” (J Med Chem, 2002)
# Legend:
# Type in all cases: ADME, organism-based
# Rattus norvegicus [1] = species: Rattus norvegicus; assay: Ratio of regional brain distribution of [18F]ACF radiolabeled compound in rat striatum to that of cerebellum after 60 min; settings: in vivo, 1 h
# Procedure, shortened: (§1)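 Rats (three per group) under ether anesthesia got 30 μCi tracer in 0.2 mL saline into the femoral vein and were killed by cardiac excision at the stated time. Cortex, striatum, hippocampus, cerebellum, hypothalamus and the rest of brain were dissected, weighed and gamma counted. %dose/g was taken against counts of a diluted initial dose. Regional ratios are each region's %dose/g over cerebellum's. Mean ± SD.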
# Rattus norvegicus [2] = species: Rattus norvegicus; assay: Regional brain distribution of [18F]ACF radiolabeled compound in rat hippocampus after 240 min; settings: in vivo, 4 h; procedure, shortened: as §1
# Rattus norvegicus [3] = species: Rattus norvegicus; assay: Ratio of regional brain distribution of [18F]-ACF radiolabeled compound in rat cerebellum to that of cerebellum after 60 min; settings: in vivo, 1 h
# Procedure, shortened: (§2)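 Rats, three per time point, given 30 μCi tracer in 0.2 mL saline into femoral vein under ether anesthesia; killed at 2, 30, 60, 120 or 240 min. Cortex, striatum, hippocampus, cerebellum, hypothalamus and rest of brain dissected, weighed, counted; % dose/g against diluted initial dose, then each region divided by cerebellum. Average of three rats ± SD.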
# Rattus norvegicus [4] = species: Rattus norvegicus; assay: Ratio of regional brain distribution of [18F]-ACF radiolabeled compound in rat remainder to that of cerebellum after 2 min; settings: in vivo; procedure, shortened: as §1
# Rattus norvegicus [5] = species: Rattus norvegicus; assay: Organ distribution of [18F]ACF radiolabeled compound in rat blood after 2 min; settings: in vivo
# Procedure, shortened: (§3)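 Rats, three per time point, under ether anesthesia; 30 μCi tracer in 0.2 mL saline injected into femoral vein. Sacrificed by cardiac excision under ether at 2, 30, 60, 120 or 240 min. Organs removed, weighed and counted; % dose/organ calculated against counts of 1% of initial dose counted at the same time. Average of three rats ± SD.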
# Rattus norvegicus [6] = species: Rattus norvegicus; assay: Regional brain distribution of [18F]-ACF radiolabeled compound in rat hypothalamus after 2 min; settings: in vivo; procedure, shortened: as §1
# Rattus norvegicus [7] = species: Rattus norvegicus; assay: Regional brain distribution of [18F]-ACF radiolabeled compound in rat remainder (rest of brain) after 60 min; settings: in vivo, 1 h; procedure, shortened: as §1
# Rattus norvegicus [8] = species: Rattus norvegicus; assay: Regional brain distribution of [18F]-ACF radiolabeled compound in rat cerebellum after 240 min; settings: in vivo, 4 h; procedure, shortened: as §1
# Rattus norvegicus [9] = species: Rattus norvegicus; assay: Organ distribution of [18F]ACF radiolabeled compound in rat spleen after 2 min; settings: in vivo; procedure, shortened: as §3
# Rattus norvegicus [10] = assay: Ratio of effect of pretreatment with nisoxatine with a dose of 2 mg/kg (i.v.) on specific binding of [18F]ACF in rat brain hypothalamus to that of cerebellum; parameters: dose 2 mg/kg, route intravenous; settings: in vivo, iv
# Procedure, shortened: (§4)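 Rats (three per point) pretreated iv with competing drug at 2 mg/kg or saline (control) 5 min before iv [18F]ACF (50 μCi). At 1 h post tracer, brain regions (cortex, striatum, hippocampus, cerebellum, hypothalamus, remainder) dissected, weighed, counted as % dose/g and expressed as ratio to cerebellum. Average ± SD; ANOVA with Dunnett's test vs saline controls, p < 0.05.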
# Rattus norvegicus [11] = assay: Ratio of effect of pretreatment with methylphenidate with a dose of 2 mg/kg (i.v.) on specific binding of [18F]-ACF in rat brain remainder to that of cerebellum; parameters: dose 2 mg/kg, route intravenous; settings: in vivo, iv; procedure, shortened: as §4
# Rattus norvegicus [12] = species: Rattus norvegicus; assay: Ratio of regional brain distribution of [18F]ACF radiolabeled compound in rat cerebellum to that of cerebellum after 30 min; settings: in vivo, 0.5 h; procedure, shortened: as §1
# Rattus norvegicus [13] = assay: Ratio of effect of pretreatment with methylphenidate with a dose of 2 mg/kg (i.v.) on specific binding of [18F]ACF in rat brain hippocampus to that of cerebellum; parameters: dose 2 mg/kg, route intravenous; settings: in vivo, iv; procedure, shortened: as §4
# Rattus norvegicus [14] = species: Rattus norvegicus; assay: Ratio of regional brain distribution of [18F]ACF radiolabeled compound in rat striatum to that of cerebellum after 2 min; settings: in vivo; procedure, shortened: as §1
# Rattus norvegicus [15] = species: Rattus norvegicus; assay: Organ distribution of [18F]-ACF radiolabeled compound in rat spleen after 30 min; settings: in vivo, 0.5 h
# Procedure, shortened: (§5)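 Under ether anesthesia, 30 μCi no-carrier-added tracer in 0.2 mL saline injected into the femoral vein. Rats killed by cardiac excision at the stated time. Organs were removed, weighed and counted; % dose/organ was calculated against counts of a 1% initial-dose standard. Three rats per time, average ± SD.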
# Rattus norvegicus [16] = species: Rattus norvegicus; assay: Organ distribution of [18F]ACF radiolabeled compound in rat skin after 2 min; settings: in vivo; procedure, shortened: as §3
# Rattus norvegicus [17] = assay: Ratio of effect of pretreatment with nisoxatine with a dose of 2 mg/kg (i.v.) on specific binding of [18F]ACF in rat brain cortex to that of cerebellum; parameters: dose 2 mg/kg, route intravenous; settings: in vivo, iv; procedure, shortened: as §4
# Rattus norvegicus [18] = species: Rattus norvegicus; assay: Ratio of regional brain distribution of [18F]ACF radiolabeled compound in rat cortex to that of cerebellum after 30 min; settings: in vivo, 0.5 h; procedure, shortened: as §1
# Rattus norvegicus [19] = species: Rattus norvegicus; assay: Organ distribution of [18F]ACF radiolabeled compound in rat lung after 120 min; settings: in vivo, 2 h; procedure, shortened: as §3
# Rattus norvegicus [20] = species: Rattus norvegicus; assay: Ratio of regional brain distribution of [18F]-ACF radiolabeled compound in rat hippocampus to that of cerebellum after 30 min; settings: in vivo, 0.5 h; procedure, shortened: as §2
# Rattus norvegicus [21] = species: Rattus norvegicus; assay: Regional brain distribution of [18F]-ACF radiolabeled compound in rat hypothalamus after 240 min; settings: in vivo, 4 h; procedure, shortened: as §1
# Rattus norvegicus [22] = assay: Ratio of effect of pretreatment with (+)-McN5652 with a dose of 2 mg/kg (i.v.) on specific binding of [18F]ACF in rat brain hypothalamus to that of cerebellum; parameters: dose 2 mg/kg, route intravenous; settings: in vivo, iv; procedure, shortened: as §4
# Rattus norvegicus [23] = species: Rattus norvegicus; assay: Regional brain distribution of [18F]ACF radiolabeled compound in rat hypothalamus after 30 min; settings: in vivo, 0.5 h; procedure, shortened: as §1
# Rattus norvegicus [24] = assay: Effect of pretreatment with (+)-McN5652 with a dose of 2 mg/kg (i.v.) on specific binding of [18F]ACF in rat brain hypothalamus; parameters: dose 2 mg/kg, route intravenous; settings: in vivo, iv
# Procedure, shortened: (§6)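 Rats pretreated iv with drug (2 mg/kg) or saline 5 min before iv [18F]ACF (50 μCi). Sacrificed 1 h after tracer. Brain regions were dissected, weighed and counted, and % dose/g was calculated against a diluted initial dose. Drug-treated rats were compared with saline controls by ANOVA/Dunnett's test (p<0.05). Three rats per point, average ± SD.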
# Rattus norvegicus [25] = assay: Ratio of effect of pretreatment with nisoxatine with a dose of 2 mg/kg (i.v.) on specific binding of [18F]ACF in rat brain striatum to that of cerebellum; parameters: dose 2 mg/kg, route intravenous; settings: in vivo, iv; procedure, shortened: as §4
# Rattus norvegicus [26] = species: Rattus norvegicus; assay: Regional brain distribution of [18F]-ACF radiolabeled compound in rat striatum after 2 min; settings: in vivo; procedure, shortened: as §1
# Rattus norvegicus [27] = species: Rattus norvegicus; assay: Organ distribution of [18F]-ACF radiolabeled compound in rat heart after 240 min; settings: in vivo, 4 h; procedure, shortened: as §5
# Rattus norvegicus [28] = species: Rattus norvegicus; assay: Ratio of regional brain distribution of [18F]-ACF radiolabeled compound in rat hippocampus to that of cerebellum after 240 min; settings: in vivo, 4 h; procedure, shortened: as §2
# Rattus norvegicus [29] = assay: Effect of pretreatment with methylphenidate with a dose of 2 mg/kg (i.v.) on specific binding of [18F]ACF in rat brain hypothalamus; parameters: dose 2 mg/kg, route intravenous; settings: in vivo, iv; procedure, shortened: as §6
# Rattus norvegicus [30] = assay: Effect of pretreatment with nisoxatine with a dose of 2 mg/kg (i.v.) on specific binding of [18F]ACF in rat brain hypothalamus; parameters: dose 2 mg/kg, route intravenous; settings: in vivo, iv; procedure, shortened: as §6
# Rattus norvegicus [31] = species: Rattus norvegicus; assay: Ratio of regional brain distribution of [18F]-ACF radiolabeled compound in rat cortex to that of cerebellum after 120 min; settings: in vivo, 2 h; procedure, shortened: as §2
# Rattus norvegicus [32] = assay: Effect of pretreatment with (+)-McN5652 with a dose of 2 mg/kg (i.v.) on specific binding of [18F]ACF in rat brain cortex; parameters: dose 2 mg/kg, route intravenous; settings: in vivo, iv; procedure, shortened: as §6
# Rattus norvegicus [33] = species: Rattus norvegicus; assay: Ratio of regional brain distribution of [18F]-ACF radiolabeled compound in rat hypothalamus to that of cerebellum after 60 min; settings: in vivo, 1 h; procedure, shortened: as §1
# Rattus norvegicus [34] = species: Rattus norvegicus; assay: Ratio of regional brain distribution of [18F]ACF radiolabeled compound in rat cortex to that of cerebellum after 2 min; settings: in vivo; procedure, shortened: as §1
compound,measurement,setting,value
CN(C)Cc1ccccc1Sc1cc(F)c(Cl)cc1N,Ratio,Rattus norvegicus [1],2.88
same,Dose/g,Rattus norvegicus [2],0.04%
same,Ratio,Rattus norvegicus [3],1
same,Ratio,Rattus norvegicus [4],1.32
same,Dose/g,Rattus norvegicus [5],6.56 % dose/organ
same,Dose/g,Rattus norvegicus [6],1.76%
same,Dose/g,Rattus norvegicus [7],0.39%
same,Dose/g,Rattus norvegicus [8],0.02%
same,Dose/g,Rattus norvegicus [9],0.64 % dose/organ
same,Ratio,Rattus norvegicus [10],2.89
same,Ratio,Rattus norvegicus [11],2.23
same,Ratio,Rattus norvegicus [12],1
same,Ratio,Rattus norvegicus [13],2.5
same,Ratio,Rattus norvegicus [14],1.41
same,Dose/g,Rattus norvegicus [15],0.29 % dose/organ
same,Dose/g,Rattus norvegicus [16],4.76 % dose/organ
same,Ratio,Rattus norvegicus [17],1.94
same,Ratio,Rattus norvegicus [18],1.69
same,Dose/g,Rattus norvegicus [19],0.32 % dose/organ
same,Ratio,Rattus norvegicus [20],1.89
same,Dose/g,Rattus norvegicus [21],0.05%
same,Ratio,Rattus norvegicus [22],1.36
same,Dose/g,Rattus norvegicus [23],0.85%
same,Dose/g,Rattus norvegicus [24],0.24%
same,Ratio,Rattus norvegicus [25],2.5
same,Dose/g,Rattus norvegicus [26],1.78%
same,Dose/g,Rattus norvegicus [27],0.04 % dose/organ
same,Ratio,Rattus norvegicus [28],1.99
same,Dose/g,Rattus norvegicus [29],0.52%
same,Dose/g,Rattus norvegicus [30],0.55%
same,Ratio,Rattus norvegicus [31],1.77
same,Dose/g,Rattus norvegicus [32],0.24%
same,Ratio,Rattus norvegicus [33],3.53
same,Ratio,Rattus norvegicus [34],1.84
